According to the EternaBench riboswitch data:

Tested on: MS2 coat protein
Assay: apparent Kd, MS2 coat protein; higher = weaker binding; RNA-MaP array
Summary of the method: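 Designed RNAs were produced on an Illumina sequencing chip by transcription of sequenced DNA templates. Binding to fluorescently labeled MS2 coat protein (1.5 nM to 3 μM) was measured at room temperature with or without input ligand. The apparent Kd is the median of per-cluster binding-curve fits. Designs were excluded when measured on fewer than 10 clusters.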

[1] = designed as: OFF switch for flavin mononucleotide, no ligand
[2] = ligand present: flavin mononucleotide, designed as: OFF switch for flavin mononucleotide
[3] = designed as: ON switch for flavin mononucleotide, no ligand
[4] = ligand present: flavin mononucleotide, designed as: ON switch for flavin mononucleotide
[5] = designed as: OFF switch for theophylline, no ligand
[6] = ligand present: theophylline, designed as: OFF switch for theophylline

Row | Sequence | apparent Kd [1] | apparent Kd [2] | also measured
1 | CAUGUAGGCGAGAAGGCAACCGCGGUCCGGGAUUGAGGAUAUCGGCCAGGUGAUCCCGCCCAACAUGAGGAUCACCCAUGUAGC | 339 nM | 202 nM | –
2 | GAUUCACAUGAGGAUCACCCAUGUCAGGAUAUGACUUGAGCUGUCUCCGAUCGAGCCAUCAGAAGGGACUGGAA | 30 nM | 27.8 nM | –
3 | CCCUCGUCAACGGCCGCCACUGUGAUUCACUAAGAUAAUAUUGCACAUGAGGAUCACCCAUGUCUCAGGACCGGGUUGGUGUGUC | – | – | apparent Kd (designed as: ON switch for tryptophan, no ligand): 105 nM; apparent Kd (ligand present: tryptophan, designed as: ON switch for tryptophan): 65.9 nM
4 | GUCAGGCAACAGAAGGGAGGAUAUAACCGACAUGAGGAUCACCCAUGUGUAAAAGAAACAGUCGCUCAGGAUAUGUUCAACGUG | – | – | apparent Kd [3]: 15.9 nM; apparent Kd [4]: 9.36 nM
5 | UGAACACUGUGAGGAUAUCCACAUGAGGAUCACCCAUGUUUCCUCAGUGAUGCUAUAGCUUCCACGGAGAAGGCACAUGUAAUC | 31.2 nM | 48.2 nM | –
6 | GAAUAAAAUAUAAUAAGAAAACAUGAGGAUCACCCAUGUACAAGAAGGGAGAAACUUAACAUAACUCAGGAUAUUGUUAUAUCA | – | – | apparent Kd [3]: 28.9 nM; apparent Kd [4]: 22.2 nM
7 | AGCUAUUCGGGUAAGGAUAUCGAUGUUGUUACAUGAGGAUCACCCAUGUUGCUCGACAUCAGUGACGAGAAGGUACAGCGUGGUAU | – | – | apparent Kd [3]: 8.89 nM; apparent Kd [4]: 8.79 nM
8 | AUGCUGUGAGGAUAUCAGUCCCAGAAAAGCUGGCCGCUGACUGAGAAGGCACAUGAGGAUCACCCAUGUUCAAC | 10.2 nM | 15.7 nM | –
9 | GAUGAGUUUAAGGAUAUGGUGCGUUGCUUCUUACCAGAAGGUAAAACAUGAGGAUCACCCAUGUGACGGGUGCC | 177 nM | 103 nM | –
10 | ACUCAGUCAGGAUAUAGAGCCGCACGAGAUCGUGACUCGAUCUAGAAGGGACAUGAGGAUCACCCAUGUUAAGA | 12.7 nM | 20.8 nM | –
11 | ACUGAUUAUGUGAGGAUAUCGCUUUCAGGCAGAAACGAGAAGGCACAUGAGGAUCACCCAUGUUACGUCCACUG | 6.64 nM | 9.56 nM | –
12 | CUGUACCGAAUAGGAUAUGAAAAGAAGGUAAAUUCAGAAGGAUUCAAUUAAUUUACAUGAGGAUCACCCAUGUCUAAGCAAACA | – | – | apparent Kd [3]: 12.2 nM; apparent Kd [4]: 8.39 nM
13 | GGAUCACAUGAGGAUCACCCAUGUCAGGAUAUUAUGCCCUCCCAGUUGCUGAGACAUUUAAGAAGGGACGUGUA | 13.5 nM | 14.3 nM | –
14 | ACAUGAGGAUCACCCAUGUUAUAGGGCAGGGAACGGAGCAUCUAGGAUAUUGUACACCGGCUACACAAGAAGGAGACCGAAGCU | 15.7 nM | 12.3 nM | –
15 | GAGCCACAUGAGGAUCACCCAUGUCAGGAUAUCGCAAGCGGGAAUAAGCCAACGUCUACGAGAAGGGACUAAUG | 9.79 nM | 10.3 nM | –
16 | AGUGGGUUUCAGGAUAUAAUAUUAUCAACCAUAUUAGAAGGGAAUACAUGAGGAUCACCCAUGUUGAGUAUACG | 11.7 nM | 9.38 nM | –
17 | CUCGGAACAAUCGAUACCAGUUCUCAUGGAUUGCAGCAGUACAUGAGGAUCACCCAUGUAAACCCUUGGCAGCGAAGAACAAGAC | – | – | apparent Kd [5]: 32.7 nM; apparent Kd [6]: 55.3 nM
18 | CUCGGAAACGGAGGAUAUAGCUGAAGAGGAUUACUAGAAGGCCGAGACAUGAGGAUCACCCAUGUUUUCUCAAGUCGCAGUUUA | 7.93 nM | 9.48 nM | –
19 | AACAUACAUGAGGAUCACCCAUGUCAAGAGAUGAAAGGAUAUAACUCUAUCAGGGUAAAGUAAGAAGGUUCGACUA | – | – | apparent Kd [3]: 23.5 nM; apparent Kd [4]: 20.1 nM
20 | UCCGGUGACCUAGGAUAUCGUUCAACUAACAUGAGGAUCACCCAUGUGGUCUGUUUUAUGCCUGUCGAGAAGGAGGUGGAUAAG | 64.2 nM | 55.6 nM | –
21 | AGUUUUCCUGAGAAGGUGGAGGUCUUUCAUUGCCAAGGAUAUCAGACAACAAUGUAGCCCAAACAUGAGGAUCACCCAUGUCUC | – | – | apparent Kd [3]: 70.7 nM; apparent Kd [4]: 42.1 nM
22 | UAUUUGGGCAAGAAGGCAGGUUACAGCCAGCAUUAUCCACAUGAGGAUCACCCAUGUUCGGCGACUGAGGAUAUUGCCAAACCU | 38.5 nM | 37.5 nM | –
23 | AUCAUGUUAGGAUAUACAAUGUAACGAUCAUUCUUGUAUGCGUAGAAGGAACAUGAGGAUCACCCAUGUGGAAG | 43 nM | 46.8 nM | –
24 | UCUUUUCAACAGAAGGAAUGCAGGCGAUAUGAUUGUUUCCGUCAGACAUGAGGAUCACCCAUGUAUUAGGAUAUGUGAAACAGU | 6.2 nM | 7.15 nM | –

Row | Sequence | apparent Kd [1] | apparent Kd [2] | also measured
25 | CUACAUGAGGAUCACCCAUGUGCCUCUGGUCAGGGUCACUACGAGGAUAUAAUAGUUUAGACGAGUUAGAAGGCGUAUGAGUUA | 111 nM | 77.4 nM | –
26 | CCACGACUAGGAUAUACCUAUGUUCACUCGUGAUCAAGGACACAUGAGGAUCACCCAUGUAGAAGGAGUCGCUA | 8.84 nM | 10.6 nM | –
27 | AGAUCGCAAUAAGGAUAUGCACCUAAGACUCAAAGAACUCUUGACAUGAGGAUCACCCAUGUAACGCAGAAGGUAUAUGACUCA | – | – | apparent Kd [3]: 21 nM; apparent Kd [4]: 15.1 nM
28 | ACCCGCUCCUGAGGAUAUCCGGCAUGACAUGAGGAUCACCCAUGUGGGCUCGUGGAGGGAGUGCAGGAGAAGGCAGUAGGCGCU | 35.7 nM | 82.6 nM | –
29 | UUAAAACUAGGAUAUACAUGAGGAUCACCCAUGUGAACACACAAACAAAGAAAAUAAUGUAGAAGGAGACUAUA | 10.8 nM | 8.87 nM | –
30 | CAGCAACAAUUGGAUACCAGCCAUUACAGGUAUCAUUAUAACAUGAGGAUCACCCAUGUAGGCCCUUGGCAGCCAUUGGUGUAAG | – | – | apparent Kd [5]: 39.1 nM; apparent Kd [6]: 106 nM
31 | UCCUAUUCAGGAUAUGCGACACGAAACAUGAGGAUCACCCAUGUCUGGGCACCUCAAAGCGCAGAAGGGAACAACG | 665 nM | 321 nM | –
32 | ACAUACAUGAGGAUCACCCAUGUGGGAUCUUCCUCUAAAACUAAGGAUAUGUCAGUUGGUUAACUACAGAAGGUAGGUCGGAAC | 313 nM | 306 nM | –
33 | UAUAACGAAAGAGGAUAUAUCGGCCGUCUACGGAUAGAAGGCUUUCGCUAUGGCACUGAUGAUCUACAUGAGGAUCACCCAUGU | 7.91 nM | 7.19 nM | –
34 | GGUAUCGUAGGAUAUUAAUGUAGCCACAUGAGGAUCACCCAUGUAGUUCUAGUGGACCGUUAAGAAGGACGUGAUC | 66.1 nM | 82.8 nM | –
35 | CACUGACAACGAGGAUAUGGUCGAGCCAGACAUGAGGAUCACCCAUGUAUCGAAAGCAAUAAACUCCAGAAGGCGUAACAGUUG | – | – | apparent Kd [3]: 10.4 nM; apparent Kd [4]: 11.6 nM
36 | CCAGGACAUGAGGAUCACCCAUGUCAACAUCAAAUAAGCGCGUAGGAUAUCAAUACUGAAAGCUUUGAGAAGGACGAGAGGGUA | – | – | apparent Kd [3]: 22.8 nM; apparent Kd [4]: 17.8 nM
37 | GCUAGACAUGAGGAUCACCCAUGUGAGGAUAUUAGCCAAUCGAGUAAUCCGCUAUAGUUAAGAAGGCACGUGAU | 16.7 nM | 16 nM | –
38 | CUUUGACGUGAGAAGGUGCAGGGAAUACACAAGCAAGGAUAUCAUGCACAUGAGGAUCACCCAUGUCCUGUAACGUUUGGUGAC | 437 nM | 302 nM | –
39 | ACAGACAAGUAGAAGGCAAUGAGGAGUGAAAAUUGAGGAUAUACCAGCAUGAGUGCCUACAUGAGGAUCACCCAUGUGUAGAUU | 388 nM | 395 nM | –
40 | AAUACAGCUACGGCCGCCACUUUAACUUGGUAUGGGUCCUUCACAAACAUGAGGAUCACCCAUGUAAGGACCGGGUAGCCUUGUU | – | – | apparent Kd (designed as: OFF switch for tryptophan, no ligand): 21.1 nM; apparent Kd (ligand present: tryptophan, designed as: OFF switch for tryptophan): 35 nM
41 | UACAAAUAUCAUUACAUGAGGAUCACCCAUGUGGGACGUCGUAGAAGGGAGAUUCAAAUACAAGCUCAGGAUAUACAACUUCUG | – | – | apparent Kd [3]: 181 nM; apparent Kd [4]: 80.1 nM
42 | CUUCCACGAGGAUAUCCGUUAACGGACAUGAGGAUCACCCAUGUUAUCCUCACGUCAGCAGGAGAAGGCGUCUCAU | 22.5 nM | 33 nM | –
43 | AAAACUUCUAAGAAGGUGAUUUGGGCAUAUCGUCGUUUUACAUGAGGAUCACCCAUGUUUAACGUCAAGGAUAUUAGGGAUUCC | 6.11 nM | 5.9 nM | –
44 | AAGGGCGACGGACAGGAUAUAGUUAUUGUUACAUGAGGAUCACCCAUGUCUCCAGGUCUUUGACGCUAGAAGGGUCCCUCCUCGAC | – | – | apparent Kd [3]: 61.2 nM; apparent Kd [4]: 26.5 nM
45 | GUGCCACAUGAGGAUCACCCAUGUUUGGCAAGCAAAGGAUAUGGAAUGAUGGCUCGCAGCCCAGAAGGUUGUUGUG | – | – | apparent Kd [3]: 4.52 nM; apparent Kd [4]: 4.76 nM
46 | AAUUGUCGAGCAGGAUAUAGCUGACAGGAUAUUCAACUAACGACAUGAGGAUCACCCAUGUGUGGCUAGAAGGGCUUCAAGGCA | – | – | apparent Kd [3]: 15.2 nM; apparent Kd [4]: 11.5 nM
47 | ACUCAGUGAGGAUAUAUAGACGAGGAAAAGUGGAAACUUGAAUAGAAGGCACAUGAGGAUCACCCAUGUCGACG | 8.5 nM | 10.8 nM | –
48 | UUGCAACAAACAGGAUAUACGCGGACUUCACGGGUAGAAGGGUUCGACCAGGAGAUAUCCCACAUGAGGAUCACCCAUGUCGUC | 163 nM | 130 nM | –
